Data on four compounds can be found in ChEMBL document CHEMBL1148953, “Activity-guided fractionation of the leaves of Ormosia sumatrana using a proteasome inhibition assay” (J Nat Prod, 2004).

Test [1] relates to HL-60. Put plainly: Inhibition of human HL60 cells-derived chymotrypsin-like proteasome activity at 28 uM. The class given is subcellular.
For test [2], the system named is HL-60. As to the kind of experiment: (§1) Inhibition of human HL60 cells-derived chymotrypsin-like proteasome activity. The class given is subcellular. The gist of the method:
(§2)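 Proteasome-enriched fraction from HL-60 cells, prepared by 100 000g spin, then 5% and 12% PEG (w/v) fractionation and 2-fold dilution in 10 mM Tris-EDTA pH 7.5. Fraction at final 50 µg/mL in 155 mM Tris, 10 mM EDTA, pH 7.4. Preincubated with inhibitor 30 min at room temperature, then 10 µM Suc-LLVY-AMC for 1 h. Free AMC read at ex 360/em 460 nm. IC50 reported.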

A further test relates to KB. As to the kind of experiment: In vivo cytotoxicity against human KB cells by hollow fiber assay. Format: functional.
In the next test the test system is Col2. As to the kind of experiment: In vivo cytotoxicity against human Col2 cells by hollow fiber assay. The class given is functional.
Test [3] is described as follows: In vivo cytotoxicity against human RPE1 cells expressing human telomerase reverse transcriptase by hollow fiber assay. The class given is functional, TERT-RPE1.
Test [4] in a line: as §1. The settings on record: hl-60. Format: subcellular. The essentials:
as §2

Molecules are shown by their SMILES. The source made the active and inactive calls. The calls are words filed in the database; no cut-off is given here. A value given as a limit tells only on which side of the number the result lay.

One may read the inhibition as how much of the control response was suppressed. In the case of `O=C(/C=C/c1ccccc1)O[C@@H]1Cc2c(O)cc3c(c2O[C@@H]1c1ccc(O)c(O)c1)[C@H]1c2c(O)cc(O)cc2O[C@@](c2ccc(O)c(O)c2)(O3)[C@@H]1O`, the inhibition in the test on HL-60 [1] is < 10%.

Turning to `CCCCCCCC/C=C\CCCC[C@@H](OC(C)=O)[C@@H](OC(C)=O)[C@H](COC(C)=O)NC(C)=O`, in the test with HL-60 [2], the outcome was inactive. The ED50 (with KB; with Col2; in test [3]) was >5 µg/mL each time.

Broadly, the IC50 is the point on the concentration scale where inhibition reaches its midpoint. Lower therefore signals inhibition by little substance. Consider `CCCCCCCC/C=C\CCCC[C@@H](O)[C@@H](O)C(CO[C@@H]1O[C@H](CO)[C@@H](O)[C@H](O)[C@H]1O)NC(=O)[C@@H](O)CCCCCCCCCCCCCCCCCCCCCC` (stereo not given in full) [SUMATRANOSIDE], for which, in test [4], the IC50 was 30 µM.

Consider `CCCCCCCCCCCCCCCCCCCCCC[C@@H](OC(C)=O)C(=O)OC`, for which the outcome in the test with HL-60 [2] was inactive. Also, the ED50 (in the test on KB; with Col2; in test [3]) was >5 µg/mL each time.
